According to ChEMBL document CHEMBL1255234, “daptomycin activity against Staphylococcus aureus following vancomycin exposure in an in vitro pharmacodynamic model with simulated endocardial vegetations” (Antimicrob Agents Chemother, 2008):
Values after ≈ are worked out from the molar mass of the structure shown.

Columns and labels:
Staphylococcus aureus [1] = test: Half life in methicillin-resistant Staphylococcus aureus WB2 at 1 g administered every 12 hrs for 4 days in in vitro pharmacokinetic-pharmacodynamic model with simulated endocardial vegetations; type: ADME, organism-based; conditions: in vivo
Procedure, shortened: (§1)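 Duplicate samples taken from the model injection port over 0–192 h and stored at −70°C. Daptomycin assayed by Micrococcus luteus ATCC 9341 disk microbioassay (standards 2.5–150 mg/liter; detection limit 2.5 mg/liter). Vancomycin assayed by fluorescence polarization immunoassay (detection limit 2 mg/liter). Cmax and half-life derived by the trapezoidal method.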

Staphylococcus aureus [2] = test: Cmax in methicillin-resistant Staphylococcus aureus WB1 at 6 mg/kg administered daily for 4 days pretreated with 1 g vancomycin administered every 12 hrs for 4 days in in vitro pharmacokinetic-pharmacodynamic model with simulated endocardial vegetations; type: ADME, organism-based; parameters: dose 6 mg/kg; conditions: in vivo, 96 h; procedure, shortened: as §1
Staphylococcus aureus [3] = test: Half life in methicillin-susceptible Staphylococcus aureus 616 at 6 mg/kg administered daily for 4 days pretreated with 1 g vancomycin administered every 12 hrs for 4 days in in vitro pharmacokinetic-pharmacodynamic model with simulated endocardial vegetations; type: ADME, organism-based; parameters: dose 6 mg/kg; conditions: in vivo, 96 h; procedure, shortened: as §1
Staphylococcus aureus [4] = test: Antimicrobial activity against methicillin-susceptible Staphylococcus aureus 616 at 6 mg/kg administered daily for 4 days in in vitro pharmacokinetic-pharmacodynamic model with simulated endocardial vegetations; type: functional
Procedure, shortened: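 SEVs (clot of cryoprecipitate, platelets and organism) were suspended in a 250-ml, 37°C model with bolus dosing and pump clearance simulating half-lives. Daptomycin was given every 24 h (Cmax 98.6, Cmin 6.2 mg/liter) after 4 days of vancomycin 1 g q12h or no treatment. SEVs were sampled to 192 h, homogenized and plated (35°C, 24 h) for CFU/g; T99.9 was derived. Runs were done in duplicate.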

Staphylococcus aureus [5] = test: microbe, parasite or virus in culture; conditions: 36132
Staphylococcus aureus [6] = test: Half life in methicillin-resistant Staphylococcus aureus 675 at 6 mg/kg administered daily for 4 days pretreated with 1 g vancomycin administered every 12 hrs for 4 days in in vitro pharmacokinetic-pharmacodynamic model with simulated endocardial vegetations; type: ADME, organism-based; parameters: dose 6 mg/kg; conditions: in vivo, 96 h; procedure, shortened: as §1
Staphylococcus aureus [7] = test: Antimicrobial activity against methicillin-resistant Staphylococcus aureus WB1
Staphylococcus aureus [8] = test: Cmax in methicillin-resistant Staphylococcus aureus 675 at 6 mg/kg administered daily for 4 days pretreated with 1 g vancomycin administered every 12 hrs for 4 days in in vitro pharmacokinetic-pharmacodynamic model with simulated endocardial vegetations; type: ADME, organism-based; parameters: dose 6 mg/kg; conditions: in vivo, 96 h; procedure, shortened: as §1
Staphylococcus aureus [9] = test: Antimicrobial activity against methicillin-susceptible Staphylococcus aureus 616; type: functional
Procedure, shortened: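 MIC by broth microdilution in SMHB or by Etest, following CLSI guidelines. MBC defined as 99.9% killing of the starting inoculum, from 5 μl of the MIC well and all other growth-inhibited wells plated onto agar.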

Staphylococcus aureus [10] = test: Cmax in methicillin-resistant Staphylococcus aureus WB2 at 6 mg/kg administered daily for 4 days pretreated with 1 g vancomycin administered every 12 hrs for 4 days in in vitro pharmacokinetic-pharmacodynamic model with simulated endocardial vegetations; type: ADME, organism-based; parameters: dose 6 mg/kg; conditions: in vivo, 96 h; procedure, shortened: as §1
Staphylococcus aureus [11] = test: Half life in methicillin-susceptible Staphylococcus aureus 616 at 10 mg/kg administered daily for 4 days pretreated with 1 g vancomycin administered every 12 hrs for 4 days in in vitro pharmacokinetic-pharmacodynamic model with simulated endocardial vegetations; type: ADME, organism-based; parameters: dose 10 mg/kg; conditions: in vivo, 96 h; procedure, shortened: as §1
Staphylococcus aureus [12] = test: Half life in methicillin-resistant Staphylococcus aureus WB2 at 6 mg/kg administered daily for 4 days pretreated with 1 g vancomycin administered every 12 hrs for 4 days in in vitro pharmacokinetic-pharmacodynamic model with simulated endocardial vegetations; type: ADME, organism-based; parameters: dose 6 mg/kg; conditions: in vivo, 96 h; procedure, shortened: as §1
Staphylococcus aureus [13] = test: Antimicrobial activity against methicillin-susceptible Staphylococcus aureus 616 at 6 mg/kg administered daily for 4 days pretreated with 1 g vancomycin administered every 12 hrs for 4 days in in vitro pharmacokinetic-pharmacodynamic model with simulated endocardial vegetations; type: functional
Procedure, shortened: (§2)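 S. aureus SEVs (≈10^9 CFU/g inoculum in human cryoprecipitate plus platelets) suspended in a 250-ml one-compartment model at 37°C. Fresh medium pumped to simulate drug half-lives; drug given as boluses over 8 days; duplicate models. Two SEVs removed per model at each time point (0–192 h), homogenized, plated on TSA 35°C 24 h. Log10 CFU/g reduction read from time-kill curves; detection limit 2.0 log10 CFU/g.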

Staphylococcus aureus [14] = test: Antimicrobial activity against methicillin-susceptible Staphylococcus aureus at 6 mg/kg administered daily for 4 days after 4 days of growth without antibiotic in in vitro pharmacokinetic-pharmacodynamic model with simulated endocardial vegetations
Staphylococcus aureus [15] = test: Antimicrobial activity against methicillin-susceptible Staphylococcus aureus 616 at 6 mg/kg administered daily for 8 days pretreated with 1 g vancomycin administered every 12 hrs for 4 days in in vitro pharmacokinetic-pharmacodynamic model with simulated endocardial vegetations; type: functional; procedure, shortened: as §2
Staphylococcus aureus [16] = test: Cmax in methicillin-susceptible Staphylococcus aureus 616 at 10 mg/kg administered daily for 4 days pretreated with 1 g vancomycin administered every 12 hrs for 4 days in in vitro pharmacokinetic-pharmacodynamic model with simulated endocardial vegetations; type: ADME, organism-based; parameters: dose 10 mg/kg; conditions: in vivo, 96 h; procedure, shortened: as §1
Staphylococcus aureus [17] = test: Cmax in methicillin-resistant Staphylococcus aureus 36132 at 6 mg/kg administered daily for 4 days pretreated with 1 g vancomycin administered every 12 hrs for 4 days in in vitro pharmacokinetic-pharmacodynamic model with simulated endocardial vegetations; type: ADME, organism-based; parameters: dose 6 mg/kg; conditions: in vivo, 96 h; procedure, shortened: as §1
Staphylococcus aureus [18] = test: Antimicrobial activity against methicillin-resistant Staphylococcus aureus WB2
Staphylococcus aureus [19] = test: Half life in methicillin-resistant Staphylococcus aureus 36132 at 6 mg/kg administered daily for 4 days pretreated with 1 g vancomycin administered every 12 hrs for 4 days in in vitro pharmacokinetic-pharmacodynamic model with simulated endocardial vegetations; type: ADME, organism-based; parameters: dose 6 mg/kg; conditions: in vivo, 96 h; procedure, shortened: as §1
Staphylococcus aureus [20] = test: AUC(0-24 hrs)/MIC(broth) in methicillin-susceptible Staphylococcus aureus 616 at 1 g administered every 12 hrs for 4 days in in vitro pharmacokinetic-pharmacodynamic model with simulated endocardial vegetations; type: functional
Procedure, shortened: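 S. aureus simulated endocardial vegetations (fibrin/platelet clots, ~10^9 CFU/g) suspended in a 250-ml one-compartment model at 37°C, medium pumped to mimic half-life; vancomycin bolus every 12 h (target Cmax 30, Cmin 10 mg/liter) for 4 days. Duplicate runs. Drug levels by fluorescence polarization immunoassay; AUC0-24 by trapezoidal method, divided by broth microdilution MIC (CLSI).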

Staphylococcus aureus [21] = test: microbe, parasite or virus in culture; conditions: 675
Staphylococcus aureus [22] = test: Cmax in methicillin-susceptible Staphylococcus aureus 616 at 6 mg/kg administered daily for 4 days pretreated with 1 g vancomycin administered every 12 hrs for 4 days in in vitro pharmacokinetic-pharmacodynamic model with simulated endocardial vegetations; type: ADME, organism-based; parameters: dose 6 mg/kg; conditions: in vivo, 96 h; procedure, shortened: as §1
Staphylococcus aureus [23] = test: Antimicrobial activity against methicillin-susceptible Staphylococcus aureus 616 at 6 mg/kg administered daily for 8 days in in vitro pharmacokinetic-pharmacodynamic model with simulated endocardial vegetations; type: functional; procedure, shortened: as §2
Staphylococcus aureus [24] = test: Half life in methicillin-resistant Staphylococcus aureus WB1 at 6 mg/kg administered daily for 4 days pretreated with 1 g vancomycin administered every 12 hrs for 4 days in in vitro pharmacokinetic-pharmacodynamic model with simulated endocardial vegetations; type: ADME, organism-based; parameters: dose 6 mg/kg; conditions: in vivo, 96 h; procedure, shortened: as §1
Staphylococcus aureus [25] = test: Half life in methicillin-resistant Staphylococcus aureus 36132 at 1 g administered every 12 hrs for 4 days in in vitro pharmacokinetic-pharmacodynamic model with simulated endocardial vegetations; type: ADME, organism-based; conditions: in vivo; procedure, shortened: as §1
Staphylococcus aureus [26] = test: Cmax in methicillin-resistant Staphylococcus aureus WB1 at 1 g administered every 12 hrs for 4 days in in vitro pharmacokinetic-pharmacodynamic model with simulated endocardial vegetations; type: ADME, organism-based; parameters: dose 1 g; conditions: in vivo; procedure, shortened: as §1
Staphylococcus aureus [27] = test: Half life in methicillin-resistant Staphylococcus aureus WB1 at 1 g administered every 12 hrs for 4 days in in vitro pharmacokinetic-pharmacodynamic model with simulated endocardial vegetations; type: ADME, organism-based; conditions: in vivo; procedure, shortened: as §1
Staphylococcus aureus [28] = test: Half life in methicillin-resistant Staphylococcus aureus 675 at 1 g administered every 12 hrs for 4 days in in vitro pharmacokinetic-pharmacodynamic model with simulated endocardial vegetations; type: ADME, organism-based; conditions: in vivo; procedure, shortened: as §1
Staphylococcus aureus [29] = test: Cmax in methicillin-resistant Staphylococcus aureus WB2 at 1 g administered every 12 hrs for 4 days in in vitro pharmacokinetic-pharmacodynamic model with simulated endocardial vegetations; type: ADME, organism-based; parameters: dose 1 g; conditions: in vivo; procedure, shortened: as §1
Staphylococcus aureus [30] = test: Cmax in methicillin-resistant Staphylococcus aureus 675 at 1 g administered every 12 hrs for 4 days in in vitro pharmacokinetic-pharmacodynamic model with simulated endocardial vegetations; type: ADME, organism-based; parameters: dose 1 g; conditions: in vivo; procedure, shortened: as §1
Staphylococcus aureus [31] = test: Cmax in methicillin-susceptible Staphylococcus aureus 616 at 1 g administered every 12 hrs for 4 days in in vitro pharmacokinetic-pharmacodynamic model with simulated endocardial vegetations; type: ADME, organism-based; parameters: dose 1 g; conditions: in vivo; procedure, shortened: as §1
Staphylococcus aureus [32] = test: Half life in methicillin-susceptible Staphylococcus aureus 616 at 1 g administered every 12 hrs for 4 days in in vitro pharmacokinetic-pharmacodynamic model with simulated endocardial vegetations; type: ADME, organism-based; conditions: in vivo; procedure, shortened: as §1
Staphylococcus aureus [33] = test: Cmax in methicillin-resistant Staphylococcus aureus 36132 at 1 g administered every 12 hrs for 4 days in in vitro pharmacokinetic-pharmacodynamic model with simulated endocardial vegetations; type: ADME, organism-based; parameters: dose 1 g; conditions: in vivo; procedure, shortened: as §1

CCCCCCCCCC(=O)N[C@@H](Cc1c[nH]c2ccccc12)C(=O)N[C@H](CC(N)=O)C(=O)N[C@@H](CC(=O)O)C(=O)N[C@@H]1C(=O)NCC(=O)N[C@@H](CCCN)C(=O)N[C@@H](CC(=O)O)C(=O)N[C@H](C)C(=O)N[C@@H](CC(=O)O)C(=O)NCC(=O)N[C@H](CO)C(=O)N[C@@H]([C@H](C)CC(=O)O)C(=O)N[C@@H](CC(=O)c2ccccc2N)C(=O)O[C@@H]1C
t1/2 (Staphylococcus aureus [1]): 5.3 h
Cmax (Staphylococcus aureus [2]): 98.3 µg/mL
t1/2 (Staphylococcus aureus [3]): 8.4 h
T99.9% (Staphylococcus aureus [4]): 10.9 h
MIC (Staphylococcus aureus [5]): 0.25 µg/mL (≈ 0.154 µM)
t1/2 (Staphylococcus aureus [6]): 8 h
MIC (Staphylococcus aureus [7]): 0.25 µg/mL (≈ 0.154 µM)
Cmax (Staphylococcus aureus [8]): 107.2 µg/mL
MIC (Staphylococcus aureus [9]): 0.125 µg/mL (≈ 0.0771 µM)
Cmax (Staphylococcus aureus [10]): 106.1 µg/mL
t1/2 (Staphylococcus aureus [11]): 9.3 h
t1/2 (Staphylococcus aureus [12]): 7.6 h
T99.9% (Staphylococcus aureus [13]): 9.46 h
T99.9% (Staphylococcus aureus [14]): 34.9 h
T99.9% (Staphylococcus aureus [15]): 6.6 h
Cmax (Staphylococcus aureus [16]): 160.2 µg/mL
Cmax (Staphylococcus aureus [17]): 109.3 µg/mL
MIC (Staphylococcus aureus [18]): 0.25 µg/mL (≈ 0.154 µM)
t1/2 (Staphylococcus aureus [19]): 8.8 h
RatioAUC/MIC (Staphylococcus aureus [20]): 536.4
MIC (Staphylococcus aureus [21]): 0.25 µg/mL (≈ 0.154 µM)
Cmax (Staphylococcus aureus [22]): 106.8 µg/mL
T99.9% (Staphylococcus aureus [23]): 4.8 h
t1/2 (Staphylococcus aureus [24]): 7.9 h

CN[C@H](CC(C)C)C(=O)N[C@H]1C(=O)N[C@@H](CC(N)=O)C(=O)N[C@H]2C(=O)N[C@H]3C(=O)N[C@H](C(=O)N[C@H](C(=O)O)c4cc(O)cc(O)c4-c4cc3ccc4O)[C@H](O)c3ccc(c(Cl)c3)Oc3cc2cc(c3O[C@@H]2O[C@H](CO)[C@@H](O)[C@H](O)[C@H]2O[C@H]2C[C@](C)(N)[C@H](O)[C@H](C)O2)Oc2ccc(cc2Cl)[C@H]1O [VANCOMYCIN]
t1/2 (Staphylococcus aureus [25]): 6.9 h
t1/2 (Staphylococcus aureus [1]): 5.3 h
Cmax (Staphylococcus aureus [26]): 32.8 µg/mL
t1/2 (Staphylococcus aureus [27]): 6.6 h
t1/2 (Staphylococcus aureus [28]): 7.2 h
Cmax (Staphylococcus aureus [29]): 33.4 µg/mL
Cmax (Staphylococcus aureus [30]): 32.9 µg/mL
Cmax (Staphylococcus aureus [31]): 31.7 µg/mL
t1/2 (Staphylococcus aureus [32]): 7.4 h
Cmax (Staphylococcus aureus [33]): 31.4 µg/mL
